# Source: PubChem BioAssay (The Scripps Research Institute Molecular Screening Center)
# The list is not random: actives were taken first. Their share in the collection is about 2.4%.
# NPY Y2 blocker = blocks the human neuropeptide Y Y2 receptor | NPY-Y2 expressing cells, antagonist mode | inhibition, % at 2.7 µM | 140,000 tested, 0.99% active | P49146;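 note: 0% = vehicle with agonist challenge and 100% = reference antagonist with challenge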
# NPY2 pot ag = potentiators or agonists of human neuropeptide Y receptor Y2; P49146; cells expressing NPY-Y2, potentiator/agonist read-out; activation, % at 3.6 µM; 220,000 tested, 0.45% active; in the data active = activation above about 27%;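 note: cells stimulated with NPY near EC25 plus isoproterenol at EC100; 0% = vehicle plus submaximal agonist and 100% = vehicle plus saturating agonist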
# NPY-Y1 antag = blocks the human neuropeptide Y Y1 receptor | 200,000 tested, 1% active | P25929 | inhibition, % at 3.6 µM | HEK293-CNG Y1 cells, membrane potential fluorescence; NPY at EC95, then isoproterenol | AID 1040;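 active = inhibition above the campaign mean inhibition of all tested compounds plus 3 SD, cut at about 20% in these data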;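 note: 0% = DMSO wells given NPY plus isoproterenol and 100% = isoproterenol alone without NPY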
#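 Test system: HEK293 cells co-expressing NPY Y1 receptor and cyclic-nucleotide gated channel; Also added: NPY (25 nM), isoproterenol (1 µM), Ro 20-1724 (25 µM); Compound dosing: one concentration, 3.6 µM, in 0.4% DMSO; Timing: dye 3 h, compound 60 min room temperature, stimulation 45 min; Technique: Membrane-potential fluorescent dye readout.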
# S1P4 ag = human S1P4 receptor agonism | S1P4-expressing cell line, agonist reporter assay | activation, % at 4.98 µM | 220,000 tested, 0.35% active | AID 1509; in the data active = activation above about 11%;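 note: 0% = DMSO vehicle and 100% = reference agonist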
# Target sequence (O95977 whole entry, looked up): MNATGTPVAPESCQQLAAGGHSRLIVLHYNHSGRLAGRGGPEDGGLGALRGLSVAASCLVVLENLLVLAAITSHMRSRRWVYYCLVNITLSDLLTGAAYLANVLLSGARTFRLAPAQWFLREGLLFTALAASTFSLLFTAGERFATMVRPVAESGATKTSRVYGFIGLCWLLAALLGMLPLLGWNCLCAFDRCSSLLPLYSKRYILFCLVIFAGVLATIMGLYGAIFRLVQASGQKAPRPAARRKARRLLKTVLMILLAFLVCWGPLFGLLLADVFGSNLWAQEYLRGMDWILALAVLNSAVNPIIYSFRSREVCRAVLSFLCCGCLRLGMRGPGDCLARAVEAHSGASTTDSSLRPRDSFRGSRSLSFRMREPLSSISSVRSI
# S1P4 antag = antagonists of human S1P4 receptor; O95977; S1P4-expressing cells, antagonist mode, reporter read-out; inhibition, % at 4.98 µM; 220,000 tested, 0.26% active; in the data active = inhibition above about 29%;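 note: 0% = wells stimulated with agonist and 100% = vehicle wells without agonist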
# NPY-Y1 PAM-ag = human NPY-Y1 potentiation or agonism, primary screen; activation, % at 3.6 µM; 220,000 tested, 0.37% active; NPY-Y1 expressing cells, potentiator/agonist activation; AID 1304; in the data active = activation above about 33%, passing the limit was not always enough;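 note: cells stimulated with NPY at EC10 then isoproterenol at EC100; 0% = low agonist plus stimulus and 100% = saturating agonist plus stimulus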
# NPY1 antag conf = confirmation of human neuropeptide Y receptor Y1 antagonists; shares compounds with NPY-Y1 antag; HEK293-CNG NPY-Y1, membrane potential fluorescence, cAMP; NPY challenge against isoproterenol-raised cAMP; inhibition, % at 3.6 µM; 1,200 tested, 21% active; AID 1254; in the data active = inhibition above about 20%;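 note: 0% = vehicle with agonist plus stimulus and 100% = stimulus alone without agonist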
# NPY2 antag ctr = counter-screen for NPY-Y1 antagonists: human NPY-Y2 antagonism. HEK293 NPY-Y2 CNG membrane potential fluorescence; cells given NPY, then isoproterenol. shares compounds with NPY-Y1 antag. inhibition, % at 3.6 µM. AID 1255. 1,200 tested, 28% active;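 note: 0% = DMSO with agonist challenge and 100% = reference antagonist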
# An asterisk follows results filed as active; . = no result shown. Cut-off read from the data, not from the text of the source, unless noted: active = inhibition above about 17%; inactive = the rest.
SMILES,NPY Y2 blocker,NPY2 pot ag,NPY-Y1 antag,S1P4 ag,S1P4 antag,NPY-Y1 PAM-ag,NPY1 antag conf,NPY2 antag ctr
COc1ccc(OCC(=O)OC2CCCN(C)C2)cc1 (centres undefined),.,-3,.,0,7,5,.,.
C=C(Cl)COc1ccc2c(CC)cc(=O)oc2c1,2,-21,3,-1,-3,-4,.,.
COc1ccc(Cl)cc1S(=O)(=O)Nc1ccncc1,.,-11,4,1,4,14,.,.
O=C(O)c1nn(-c2ccccc2)nc1-c1nn(-c2ccccc2)nc1C(=O)O,9,-19,31*,1,-9,-33,10,10
CCC1(c2ccc(F)cc2)NC(=O)N(CC(=O)Nc2ccc(-c3nc4ccc(C)cc4s3)cc2)C1=O (centres undefined),-5,6,8,0,-9,5,.,.
O=C(CSc1nnc(Cc2cccs2)n1CCc1ccccc1)N1CCCc2ccccc21,13,-19,22*,0,10,-18,7,6
N=c1n(CCN2CCCC2)c2ccccc2n1CC(O)c1ccco1 (centres undefined),4,-4,5,-1,1,-10,.,.
Cc1cc(C)c(CN2CCN(Cc3ccc(C)o3)C(CCO)C2)c(-n2cccn2)c1 (centres undefined),.,-19,29*,-2,14,-9,8,7
CCOc1ccc(-c2nnn(CC(=O)NCc3ccco3)n2)cc1,2,-8,3,1,-10,10,.,.
Cc1ccc(C)c(Cn2c(CO)nc3ccccc32)c1,7,-39,21*,1,-8,-26,9,9
CC(=O)N1CCN(c2ccc(NC(=S)NC(=O)c3ccc(C)c([N+](=O)[O-])c3)cc2)CC1,.,0,.,0,10,-12,.,.
Cc1ccc(C(C)C)c(OCc2nn(CC(=O)c3ccc(Cl)cc3)c3[n+]2CCCCC3)c1,.,-13,35*,-1,0,-37,19,18*
Cc1cc(NC(=O)CC2CCCC2)n(-c2nc3ccccc3[nH]2)n1,17,-7,21*,-1,-16,-24,17,8
CC(=O)NCCOc1nc(N(C)C)nc(N2CCCCC2)n1,.,5,-4,3,-12,8,.,.
Fc1cccc(Cc2noc(CN3CCN(C4CCc5ccccc5C4)CC3)n2)c1 (centres undefined),.,-20,24*,1,-4,-15,17,13
COc1cccc(C2=NN(C(=O)c3ccc(C)o3)C(O)(C(F)(F)F)C2)c1 (centres undefined),.,0,31*,1,15,-15,12,15
COc1ccc(NC(=O)c2ccc(C(=O)Nc3ccc(OC)cc3OC)cc2)c(OC)c1,.,21,1,-1,-3,2,.,.
CCN(CC)CCN(Cc1cc2cc(C)cc(C)c2[nH]c1=O)C(=S)NCc1ccco1,11,-20,21*,0,-14,-81,14,14
COC(=O)[C@@]1(Cc2ccc(F)cc2)[C@H]2c3cc(C(=O)N(C)C)n(Cc4ccc(OC)c(OC)c4)c3C[C@H]2CN1C(=O)c1ccccc1,8,-1,7,1,4,17,.,.
CC(C)OCCCNC(=O)c1c(N)n(/N=C/c2cccs2)c2nc3ccccc3nc12,9,10,25*,0,11,14,17,16
COc1ccc(CNC(=O)c2nnn(-c3cccc(C(F)(F)F)c3)c2N)cc1,.,3,-2,1,-6,6,.,.
O=C(/C=C/c1ccc([N+](=O)[O-])cc1)N1CCN(c2ccccc2F)CC1,5,0,-3,2,0,14,.,.
Cc1ccc(Sc2ncccc2NC(=O)c2ccccc2Cl)cc1,.,-3,.,2,-8,-8,.,.
CCOC(=O)c1[nH]c(C)c(C(=O)OCC(=O)NC(=O)NC(C)(C)C)c1C,0,-8,21*,-3,0,-7,0,2
CN1CCC(Oc2ccccc2Sc2ccc(C(F)(F)F)cc2)CC1,16,-10,30*,2,12,-38,8,15
SMILES,NPY Y2 blocker,NPY2 pot ag,NPY-Y1 antag,S1P4 ag,S1P4 antag,NPY-Y1 PAM-ag,NPY1 antag conf,NPY2 antag ctr
Clc1ccccc1-c1nnc(-c2ccccc2Cl)o1,14,-4,4,2,-20,-21,.,.
Clc1ccc(-c2csc(=Nc3cccnc3)n2CCCn2ccnc2)cc1Cl,16,-4,29*,1,-33,-54,19,14
Cn1c(=O)c2c(nc(CN3CCc4ccccc4C3)n2CCCO)n(C)c1=O,.,5,4,0,-15,-2,.,.
Cc1cccn2c(CNCCCn3ncc4ccccc43)c(C(=O)N3CCCCC3)nc12,.,-5,1,-2,2,-1,.,.
Cc1ccc(CNc2ccc(Cl)cc2[N+](=O)[O-])cc1,5,-18,24*,1,-15,-18,8,12
Cn1nnc2c[n+](CC(=O)c3ccc(Cl)cc3)cc(Br)c21,.,32,.,-1,19,44,.,.
O=C1/C(=C/c2ccccn2)SC(=S)N1NS(=O)(=O)c1ccccc1,.,-29,24*,-1,10,-31,19,14
COc1ccc(NC(=O)C(c2cc3c(cc2[N+](=O)[O-])OCO3)N(C)c2ccccc2)cc1 (centres undefined),0,8,10,-1,-1,22,.,.
Clc1ccc(-n2cccc2CN2CCc3c([nH]c4ccccc34)C2c2ccccn2)nc1 (centres undefined),.,-13,26*,0,11,-17,6,9
CC(C)NC(=O)c1onc(CSc2cccc3ccccc23)c1C(=O)O,10,-44,22*,2,7,-13,18,11
CC(=O)Nc1ccc(Oc2nc(C)cc(C)n2)cc1,1,9,-1,1,-20,-27,.,.
Cc1ccsc1-c1nc(CSCC(=O)NCc2ccc3c(c2)OCO3)c(C)o1,4,-16,21*,0,1,-5,11,8
Cc1nonc1OCCn1c([N+](=O)[O-])cnc1C,.,-4,2,1,6,0,.,.
O=C(C[n+]1cc(-c2ccccc2)n2c1CCCCC2)c1ccc(Cl)cc1,16,-12,37*,-1,-20,-56,25*,22*
Nc1nc(C(F)(F)F)cc(=O)n1N,.,1,0,-1,-14,-12,.,.
CCCCCCCn1c(=N)n(CC(O)c2ccco2)c2ccccc21 (centres undefined),.,-34,33*,-2,12,-12,24*,23*
COc1ccc(NS(=O)(=O)c2ccc(OC)c(OC)c2)cc1OC,2,0,0,-1,-18,9,.,.
COc1ccccc1NC1C=CS(=O)(=O)C1 (centres undefined),2,8,-3,1,11,9,.,.
COC(=O)C1SCC2C(=O)N(Cc3ccccc3)CC(=O)N21 (centres undefined),.,-10,2,-1,5,-3,.,.
